The source made the active and inactive calls. No cut-off for these calls is given here.
These compounds were tested on RAW264.7 (assay: Antiinflammatory activity in mouse RAW264.7 cells assessed as inhibition of LPS-induced NO production at 10 uM preincubated for 1 hr followed by LPS addition and measured after 24 hrs by Griess reagent-based assay relative to control).
Format: functional
Summary of the method: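 RAW 264.7 cells pretreated with compound for 1 h, then LPS 1 µg/mL for 24 h. Single-point inhibition at 10 µM. IC50 by regression of inhibition over several concentrations. At least three independent experiments.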
`CCCc1nn(C)c2c(NCCc3cccc(Cl)c3)nc(/C=C/c3cc(OC)c(OC)c(OC)c3)nc12` gave an inhibition at 10 µM of 80%.
In the case of `CCCc1nn(C)c2c(Nc3cccc(C(F)(F)F)c3)nc(/C=C/c3cc(OC)c(OC)c(OC)c3)nc12`, the inhibition at 10 µM is reported as 38.2%.
For `CCCc1nn(C)c2c(NCc3ccco3)nc(/C=C/c3ccco3)nc12`, the inhibition at 10 µM was 52.3%.
For `CCCc1nn(C)c2c(NCCc3ccc(Cl)cc3)nc(-c3cc(OC)c(OC)c(OC)c3)nc12`, the inhibition at 10 µM was 22.2%.
Work on `CCCc1nn(C)c2c(NCc3cccc(OC)c3)nc(/C=C/c3cc(OC)c(OC)c(OC)c3)nc12` yielded an inhibition at 10 µM of 70.9%.
Work on `CCCc1nn(C)c2c(N(C)C)nc(-c3cc(OC)c(OC)c(OC)c3)nc12` yielded an inhibition at 10 µM of 21.2%.
In the case of `CCCc1nn(C)c2c(N(C)C)nc(/C=C/c3ccccc3)nc12`, the inhibition at 10 µM is reported as 27.1%.
`CCCc1nn(C)c2c(NCc3ccc(C(F)(F)F)cc3)nc(/C=C/c3ccco3)nc12` gave an inhibition at 10 µM of 50.2%.
Compound `CCCc1nn(C)c2c(N(C)C)nc(/C=C/c3cc(OC)c(OC)c(OC)c3)nc12` has an inhibition at 10 µM of 82.1%.
For `CCCc1nn(C)c2c(NCCc3ccccc3)nc(/C=C/c3ccco3)nc12`, the inhibition at 10 µM was 36.4%.
`CCCc1nn(C)c2c(Nc3ccccc3Br)nc(/C=C/c3cc(OC)c(OC)c(OC)c3)nc12` showed an inhibition at 10 µM of 38.5%.
`CCCc1nn(C)c2c(Nc3cccc(C(F)(F)F)c3)nc(/C=C/c3ccco3)nc12` was tested, and the inhibition at 10 µM was 8.9%.
`CCCc1nn(C)c2c(NCCc3ccccc3Cl)nc(/C=C/c3cc(OC)c(OC)c(OC)c3)nc12` showed an inhibition at 10 µM of 46.9%.
`CCCc1nn(C)c2c(Nc3cccc(C)c3)nc(/C=C/c3ccccc3)nc12` gave an inhibition at 10 µM of 15.3%.
`CCCc1nn(C)c2c(NCCc3ccccc3)nc(/C=C/c3cc(OC)c(OC)c(OC)c3)nc12` was tested, and the inhibition at 10 µM was 86.1%.
Work on `CCCc1nn(C)c2c(N3CCCCC3)nc(/C=C/c3cc(OC)c(OC)c(OC)c3)nc12` yielded an inhibition at 10 µM of 16.3%.
`CCCc1nn(C)c2c(N3CCOCC3)nc(/C=C/c3ccccc3)nc12` showed an inhibition at 10 µM of 10.2%.
For `CCCc1nn(C)c2c(Nc3cccc(C)c3)nc(/C=C/c3ccco3)nc12`, the inhibition at 10 µM was 8.9%.
`CCCc1nn(C)c2c(NCCc3ccccc3Cl)nc(/C=C/c3ccccc3)nc12` gave an inhibition at 10 µM of 14.3%.
`CCCc1nn(C)c2c(Nc3ccc(OC)cc3)nc(/C=C/c3cc(OC)c(OC)c(OC)c3)nc12` showed an inhibition at 10 µM of 63.2%.
`CCCc1nn(C)c2c(NCc3ccc(Cl)cc3)nc(/C=C/c3ccccc3)nc12` was tested, and the inhibition at 10 µM was 24.2%.
For `CCCc1nn(C)c2c(NCc3ccc(Br)cc3)nc(/C=C/c3ccco3)nc12`, the inhibition at 10 µM was 40.6%.
With `CCCc1nn(C)c2c(NCc3ccc(OC)cc3)nc(/C=C/c3cc(OC)c(OC)c(OC)c3)nc12` the inhibition at 10 µM was 73.1%.
For `CCCc1nn(C)c2c(NCCc3ccccc3Cl)nc(/C=C/c3ccco3)nc12`, the inhibition at 10 µM was 70.8%.
Work on `CCCc1nn(C)c2c(NCCc3ccccc3F)nc(/C=C/c3ccccc3)nc12` yielded an inhibition at 10 µM of 43.9%.
`CCCc1nn(C)c2c(Nc3ccc(C(=O)N4CCN(CC)CC4)cc3)nc(/C=C/c3cc(OC)c(OC)c(OC)c3)nc12` showed an inhibition at 10 µM of 15.4%.
`CCCc1nn(C)c2c(NC(C)C)nc(/C=C/c3ccco3)nc12` showed an inhibition at 10 µM of 37.7%.
For `CCCc1nn(C)c2c(NCc3ccccc3OC)nc(/C=C/c3ccco3)nc12`, the inhibition at 10 µM was 38.4%.
For `CCCc1nn(C)c2c(Nc3ccccc3)nc(-c3cc(OC)c(OC)c(OC)c3)nc12`, the inhibition at 10 µM was 22.2%.
In the case of `CCCc1nn(C)c2c(NCc3ccco3)nc(/C=C/c3cc(OC)c(OC)c(OC)c3)nc12`, the inhibition at 10 µM is reported as 62.1%.
Compound `CCCc1nn(C)c2c(Nc3cccc(C(F)(F)F)c3)nc(/C=C/c3ccccc3)nc12` has an inhibition at 10 µM of 14.6%.
For `CCCc1nn(C)c2c(NCc3ccccc3Cl)nc(/C=C/c3ccco3)nc12`, the inhibition at 10 µM was 54.8%.
`CCCc1nn(C)c2c(NCCCN3CCOCC3)nc(/C=C/c3ccccc3)nc12` gave an inhibition at 10 µM of 42.4%.
In the case of `CCCCNC(=O)c1ccc(Nc2nc(/C=C/c3cc(OC)c(OC)c(OC)c3)nc3c(CCC)nn(C)c23)cc1`, the inhibition at 10 µM is reported as 35.9%.
`CCCc1nn(C)c2c(NCc3ccc(F)cc3)nc(/C=C/c3cc(OC)c(OC)c(OC)c3)nc12` was tested, and the inhibition at 10 µM was 69.7%.
`CCCc1nn(C)c2c(N3CCCC3)nc(/C=C/c3ccccc3)nc12` gave an inhibition at 10 µM of 6.3%.
Work on `CCCc1nn(C)c2c(NCc3ccc(F)cc3)nc(/C=C/c3ccco3)nc12` yielded an inhibition at 10 µM of 50.7%.
Compound `CCCc1nn(C)c2c(NCc3ccc(C(F)(F)F)cc3)nc(/C=C/c3cc(OC)c(OC)c(OC)c3)nc12` has an inhibition at 10 µM of 54.6%.
`CCCc1nn(C)c2c(NCc3cccc(OC)c3)nc(/C=C/c3ccco3)nc12` was tested, and the inhibition at 10 µM was 35.6%.
Work on `CCCc1nn(C)c2c(N3CCCCC3)nc(/C=C/c3ccccc3)nc12` yielded an inhibition at 10 µM of 7.7%.
With `CCCc1nn(C)c2c(Nc3ccccc3)nc(/C=C/c3cc(OC)c(OC)c(OC)c3)nc12` the inhibition at 10 µM was 48.1%.
Work on `CCCc1nn(C)c2c(NCCc3ccccc3)nc(-c3cc(OC)c(OC)c(OC)c3)nc12` yielded an inhibition at 10 µM of 20.2%.
In the case of `CCCc1nn(C)c2c(Nc3ccc(F)c(C(F)(F)F)c3)nc(/C=C/c3cc(OC)c(OC)c(OC)c3)nc12`, the inhibition at 10 µM is reported as 82.6%.
`CCCc1nn(C)c2c(NCCc3ccc(Cl)cc3)nc(/C=C/c3ccccc3)nc12` showed an inhibition at 10 µM of 10.7%.
`CCCc1nn(C)c2c(Nc3cccc(C(F)(F)F)c3)nc(-c3cc(OC)c(OC)c(OC)c3)nc12` was tested, and the inhibition was “inactive”.
`CCCc1nn(C)c2c(NCc3ccc(Cl)cc3)nc(/C=C/c3cc(OC)c(OC)c(OC)c3)nc12` gave an inhibition at 10 µM of 67.2%.
In the case of `CCCc1nn(C)c2c(N3CCN(CC)CC3)nc(/C=C/c3cc(OC)c(OC)c(OC)c3)nc12`, the inhibition at 10 µM is reported as 28.3%.
`CCCc1nn(C)c2c(Nc3ccc(Br)cc3)nc(/C=C/c3cc(OC)c(OC)c(OC)c3)nc12` gave an inhibition at 10 µM of 33%.
In the case of `CCCc1nn(C)c2c(NCCc3ccccc3F)nc(/C=C/c3ccco3)nc12`, the inhibition at 10 µM is reported as 73%.
Compound `CCCc1nn(C)c2c(Nc3cccc(Br)c3)nc(/C=C/c3cc(OC)c(OC)c(OC)c3)nc12` has an inhibition at 10 µM of 31%.
In the case of `CCCc1nn(C)c2c(NC(C)CC)nc(/C=C/c3cc(OC)c(OC)c(OC)c3)nc12` (centres undefined), the inhibition at 10 µM is reported as 75%.
Work on `CCCc1nn(C)c2c(NCc3ccccc3Cl)nc(/C=C/c3cc(OC)c(OC)c(OC)c3)nc12` yielded an inhibition at 10 µM of 90%.
Compound `CCCc1nn(C)c2c(Nc3ccccc3C)nc(/C=C/c3cc(OC)c(OC)c(OC)c3)nc12` has an inhibition at 10 µM of 54.4%.
`CCCc1nn(C)c2c(Nc3ccc(C(=O)OC)cc3)nc(-c3cc(OC)c(OC)c(OC)c3)nc12` showed an inhibition at 10 µM of 17.3%.
`CCCc1nn(C)c2c(Nc3ccc(Cl)cc3)nc(/C=C/c3cc(OC)c(OC)c(OC)c3)nc12` showed an inhibition at 10 µM of 25.3%.
For `CCCc1nn(C)c2c(NCc3ccc(OC)cc3)nc(/C=C/c3ccco3)nc12`, the inhibition at 10 µM was 43.8%.
`CCCc1nn(C)c2c(N(C)C)nc(/C=C/c3ccco3)nc12` gave an inhibition at 10 µM of 30.6%.
`CCCc1nn(C)c2c(NCCc3ccccc3)nc(/C=C/c3ccccc3)nc12` was tested, and the inhibition at 10 µM was 48.6%.
`CCCc1nn(C)c2c(Nc3ccc(C(=O)OC)cc3)nc(/C=C/c3cc(OC)c(OC)c(OC)c3)nc12` was tested, and the inhibition at 10 µM was 10.3%.
Compound `CCCc1nn(C)c2c(N3CCOCC3)nc(/C=C/c3cc(OC)c(OC)c(OC)c3)nc12` has an inhibition at 10 µM of 81%.
For `CCCc1nn(C)c2c(NCCc3ccc(O)cc3)nc(/C=C/c3cc(OC)c(OC)c(OC)c3)nc12`, the inhibition at 10 µM was 15%.
`CCCc1nn(C)c2c(N3CCOCC3)nc(-c3cc(OC)c(OC)c(OC)c3)nc12` gave an inhibition at 10 µM of 5.2%.
`CCCc1nn(C)c2c(Nc3ccc(C(=O)O)cc3)nc(/C=C/c3cc(OC)c(OC)c(OC)c3)nc12` showed an inhibition at 10 µM of 15.3%.
Work on `CCCc1nn(C)c2c(NC)nc(-c3cc(OC)c(OC)c(OC)c3)nc12` yielded an inhibition at 10 µM of 21.6%.
`CCCc1nn(C)c2c(Nc3cccc(C)c3)nc(-c3cc(OC)c(OC)c(OC)c3)nc12` was tested, and the inhibition was “inactive”.
Work on `CCCc1nn(C)c2c(NCc3ccc(Br)cc3)nc(/C=C/c3cc(OC)c(OC)c(OC)c3)nc12` yielded an inhibition at 10 µM of 53.9%.
For `CCCc1nn(C)c2c(NCCc3ccccc3F)nc(/C=C/c3cc(OC)c(OC)c(OC)c3)nc12`, the inhibition at 10 µM was 85%.
Compound `CCCc1nn(C)c2c(Nc3ccc(OC(F)(F)F)cc3)nc(/C=C/c3cc(OC)c(OC)c(OC)c3)nc12` has an inhibition at 10 µM of 16.4%.
With `CCCc1nn(C)c2c(Nc3ccc(C(=O)OC)cc3)nc(/C=C/c3ccccc3)nc12` the inhibition at 10 µM was 42.4%.
For `CCCc1nn(C)c2c(N3CCCC3)nc(/C=C/c3cc(OC)c(OC)c(OC)c3)nc12`, the inhibition at 10 µM was 15.5%.
In the case of `CCCc1nn(C)c2c(Nc3ccc(C(F)(F)F)cc3)nc(/C=C/c3cc(OC)c(OC)c(OC)c3)nc12`, the inhibition at 10 µM is reported as 37.8%.
Work on `CCCc1nn(C)c2c(NCCc3ccc(OC)cc3)nc(-c3cc(OC)c(OC)c(OC)c3)nc12` yielded an inhibition at 10 µM of 10.2%.
For `CCCc1nn(C)c2c(Nc3ccc(C(=O)NC(C)(C)C)cc3)nc(/C=C/c3cc(OC)c(OC)c(OC)c3)nc12`, the inhibition at 10 µM was 10.6%.
`CCCc1nn(C)c2c(Nc3ccc(C(=O)N4CCN(CC)CC4)cc3)nc(-c3cc(OC)c(OC)c(OC)c3)nc12` was tested, and the inhibition at 10 µM was 27.6%.
For `CCCc1nn(C)c2c(NCCc3ccc(OC)cc3)nc(/C=C/c3ccccc3)nc12`, the inhibition at 10 µM was 48%.
For `CCCCNC(=O)c1ccc(Nc2nc(-c3cc(OC)c(OC)c(OC)c3)nc3c(CCC)nn(C)c23)cc1`, the inhibition was “inactive”.
In the case of `CCCc1nn(C)c2c(Nc3cccc(C)c3)nc(/C=C/c3cc(OC)c(OC)c(OC)c3)nc12`, the inhibition at 10 µM is reported as 25.8%.
For `CCCc1nn(C)c2c(N3CCCCC3)nc(-c3cc(OC)c(OC)c(OC)c3)nc12`, the inhibition at 10 µM was 7.6%.
`CCCc1nn(C)c2c(N3CCN(CC)CC3)nc(/C=C/c3ccccc3)nc12` showed an inhibition at 10 µM of 10.2%.

From ChEMBL document CHEMBL4354797, “Novel Pyrazolo[4,3- d]pyrimidine as Potent and Orally Active Inducible Nitric Oxide Synthase (iNOS) Dimerization Inhibitor with Efficacy in Rheumatoid Arthritis Mouse Model” (J Med Chem, 2019)
